Results published in the array DNA melting data of Ke et al. (doi:10.1101/2024.01.08.574731).

Columns and labels:
[1] = folding enthalpy; higher = less favourable; fluorescence melt of hairpins on a sequencing array, two-state fit; conditions: sodium 0.088 M
How it was run: (§1)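 Folding enthalpy and melting temperature come from bootstrapped two-state fits to Cy3 fluorescence of library hairpins carrying annealed Cy3 and quencher oligos on a sequenced MiSeq flow cell. Imaging was done in 50 mM Na-HEPES pH 8.0, 25 mM NaCl, stepping by 2.5 °C up to 60 °C, and signals were normalised to pre-quench Cy3 and to control constructs. Results of four replicates were combined by inverse variance, and fitted temperatures were raised by 9.35 °C to match UV melts.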

[2] = melting temperature; fluorescence melt of hairpins on a sequencing array, two-state fit, raised by 9.35 °C to match UV melts; conditions: sodium 0.088 M
How it was run: as §1

Sequence | folding enthalpy [1] | Tm [2]
GGCTTAGGAAACTAAGTC (.(((((....))))).) | -32.5 kcal/mol | 44.4 °C
GTCGTCCCGAAAGGGGAC (((..(((....)))))) | -11.7 kcal/mol | 45.1 °C
GATCGGAGACCCGATC ((((((....)))))) | -36.6 kcal/mol | 53 °C
GCTGGCCGAAAGGCAAGC (((.(((....))).))) | -25.5 kcal/mol | 68.9 °C
GCTAAGCGAAAGCCTTGC ((.(.((....)).).)) | -13.1 kcal/mol | 34.6 °C
GGTGAGAAATCACC (((((....))))) | -27.6 kcal/mol | 51 °C
GCGCAGGGAAACCCACGC (((..((....))..))) | -26.7 kcal/mol | 43.9 °C
GATCTTTATAAAGATC ((((((....)))))) | -38.4 kcal/mol | 45.5 °C
GGCATCGAAAGATAGCC ((((((....))).))) | -25.6 kcal/mol | 51.9 °C
GCGGTACCCCGC ((((....)))) | -21.6 kcal/mol | 54.5 °C
GGACAGGGAAACCTATCC (((.(((....))).))) | -19.3 kcal/mol | 32.6 °C
GATACAGAAATGTATC ((((((....)))))) | -30.3 kcal/mol | 44.8 °C
GCAATGCGAAAGCATAGC ((.((((....)))).)) | -18.6 kcal/mol | 57.8 °C
GCAACGGGAAACCGCTAC (.(.(((....))).).) | -9.4 kcal/mol | 28.3 °C
GATCGTAAATACGATC ((((((....)))))) | -38.9 kcal/mol | 53 °C
GCTTCTACGAAAGTAAGC (((..(((....)))))) | -14 kcal/mol | 33.1 °C
GCGGGGCCGAAAGGCCGC (((..(((....)))))) | -10.2 kcal/mol | 59.6 °C
GATCATGCGATGATC ((((((...)))))) | -31.9 kcal/mol | 46.9 °C
GCGCTGACGAAAGTCCGC (((..(((....)))))) | -25.1 kcal/mol | 51 °C
GAACTAGGAAACCAGTTC (((((.(....).))))) | -28.3 kcal/mol | 33.9 °C
GCCTCCGAAAGGATAGGC ((((((....)))..))) | -37.1 kcal/mol | 53.2 °C
GTTAATGGAAACATTAAC (((((((....))))))) | -37.7 kcal/mol | 49.4 °C
GCAAAGCGAAAGCTCTGC (((.(((....))).))) | -31.1 kcal/mol | 47 °C

Sequence | folding enthalpy [1] | Tm [2]
GGTTGCCCGAAAGGGACC (((..(((....)))))) | -11.5 kcal/mol | 37.9 °C
GATAACGGAAACGTTGTC ((.((((....)))).)) | -28 kcal/mol | 45.8 °C
GCTAGTGGAAACGCTAGC (((((.(....).))))) | -40.4 kcal/mol | 52.3 °C
GGATGTGGAAACGTATCC ((((..(....)..)))) | -22.3 kcal/mol | 35.1 °C
GACTGACGAAAGTCCGTC (((.(((....))).))) | -29.4 kcal/mol | 49.2 °C
GAATTGGGAAACCAATCC (.(((((....))))).) | -14.6 kcal/mol | 29.8 °C
GTTGGCGAAAGCCTGAAC ((((((....)))..))) | -8.07 kcal/mol | 30.9 °C
GCCGAGCGAAAGCCAGGC (((..((....))..))) | -24 kcal/mol | 62.7 °C
GCGTGGGAACGC ((((....)))) | -20.4 kcal/mol | 66.7 °C
GCGAAGCGAAAGCTTTGC ((.((((....)))).)) | -22.4 kcal/mol | 62.6 °C
GTTACACCGAAAGGTAAC (((..(((....)))))) | -15.8 kcal/mol | 31.8 °C
GTTTCACGAAAGTGTAAC (((.(((....))).))) | -24.6 kcal/mol | 44.7 °C
GAACCCGAAAGGGGATTC ((((((....)))..))) | -16.6 kcal/mol | 42.9 °C
GATCATTTCATGATC ((((((...)))))) | -40.6 kcal/mol | 51.8 °C
GAGGGACGAAAGTCGCTC (((.(((....))).))) | -34.3 kcal/mol | 65.6 °C
GCTCCGCGAAAGCCGTGC ((.(.((....)).).)) | -9.49 kcal/mol | 39.1 °C
GTTTCAGGAAACCGAAAC (((((.(....).))))) | -30 kcal/mol | 37.4 °C
GGAATTCGAAAGAAATCC (((.(((....))).))) | -30.5 kcal/mol | 39.5 °C
GCGATGCGAAAGCTTGGC ((.(.((....)).).)) | -15.1 kcal/mol | 43.8 °C
GCTAGGCGAAAGCGGAGC (((..((....))..))) | -20.1 kcal/mol | 42.4 °C
GTGGCCGAAAGGCCCAC ((((((....))).))) | -10.5 kcal/mol | 57.5 °C
GATCCGGGACGGATC ((((((...)))))) | -37.1 kcal/mol | 68.9 °C
GTCAATGGAAACATTGAC (((((((....))))))) | -39.8 kcal/mol | 58.9 °C

Sequence | folding enthalpy [1] | Tm [2]
GAGTTCGGAAACGAATTC ((.((((....)))).)) | -30.8 kcal/mol | 44 °C
GGCAAGGGAAACCTTGCC (((((((....))))))) | -33.1 kcal/mol | 67.8 °C
GGTCACGGAAACGTGATC (.(((((....))))).) | -30.4 kcal/mol | 53 °C
GTGTAGCGAAAGCTGCAC (((.(((....))).))) | -36.6 kcal/mol | 63.9 °C
GATTGGGGAAACCCGATC (((.(((....))).))) | -35 kcal/mol | 48.8 °C
GATCCCGGGTGGGATC ((((((....)))))) | -36 kcal/mol | 60.3 °C
GGTGGGCGAAAGCCTACC (((.(((....))).))) | -22.3 kcal/mol | 65.6 °C
GGAGGCCCGAAAGGGTCC (((..(((....)))))) | -12 kcal/mol | 42.6 °C
TCAATGAAAATTGA (((((....))))) | -9.78 kcal/mol | 25 °C
GGACGCGAAAGCGCTCC ((((((....))).))) | -20.5 kcal/mol | 54.9 °C
ACGGGGAAACCCGT (((((....))))) | -17.3 kcal/mol | 65.1 °C
GTAATTCGAAAGAAATAC (((.(((....))).))) | -16.9 kcal/mol | 33 °C
GTTTGACGAAAGTCGAAC (((.(((....))).))) | -35 kcal/mol | 57.8 °C
GATCCTGTAGAGGATC ((((((....)))))) | -36 kcal/mol | 55.5 °C
GCGCGAGGAAACCCGCGC (((((.(....).))))) | -33.8 kcal/mol | 69.1 °C
GATCCTACGAGGATC ((((((...)))))) | -29.5 kcal/mol | 53.4 °C
GGTACCGAAAGGTTGACC ((((((....)))..))) | -16.9 kcal/mol | 36 °C
GCAATGCGAAAGCACTGC (((.(((....))).))) | -36.8 kcal/mol | 51.6 °C
GTTGGGTCGAAAGACAAC (((..(((....)))))) | -18.2 kcal/mol | 38.1 °C
CGGTTCGGAAACGACCCG (((.(((....))).))) | -33 kcal/mol | 50 °C
GTGGCAGGAAACCGCCAC (((((.(....).))))) | -46.8 kcal/mol | 55.9 °C
GCGTGCACGAAAGTGCGC (((..(((....)))))) | -9.64 kcal/mol | 51.9 °C
GTGCGGGGAAACCCGCGC (.(((((....))))).) | -16.1 kcal/mol | 67.2 °C
